Laboratory results as given in ChEMBL document CHEMBL1123204, “Nucleosides. 136. Synthesis and antiviral effects of several 1-(2-deoxy-2-fluoro-beta-D-arabinofuranosyl)-5-alkyluracils. Some structure-activity relationships” (J Med Chem, 1986).

What was measured:
Vero [1] = assay: (§1) Compound was tested for antiviral activity against Herpes simplex virus-1 (Strain F) in vero cells by plaque reduction assay.; format: functional; details: Chlorocebus sabaeus, read-out: ED50 (the source's name)
Vero [2] = assay: (§2) Compound was tested for antiviral activity against Herpes simplex virus-2 (Strain G) in vero cells by plaque reduction assay.; format: functional; details: Chlorocebus sabaeus, read-out: ED50 (the source's name)
Vero [3] = assay: as §1; format: functional, Chlorocebus sabaeus
Vero [4] = assay: as §2; format: functional, Chlorocebus sabaeus
[5] = Theuraptic Index: ratio of ID 50 / ED 90 of compound against HSV 1; format: functional
In short: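 Index computed as cytotoxic ID50 over antiviral ED90. Antiviral activity was measured against HSV-1 (strain F) by plaque-reduction assay in Vero cells. Cytotoxicity was measured in rapidly dividing Vero cells.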

[6] = Theuraptic Index: ratio of ID 50 / ED 90 of compound against HSV 2; format: functional
In short: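 Index computed as cytotoxic ID50 over antiviral ED90. Antiviral activity was measured against HSV-2 (strain G) by plaque-reduction assay in Vero cells. Cytotoxicity was measured in rapidly dividing Vero cells.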

| SMILES | EC50 (Vero [1]) [µM] | EC50 (Vero [2]) [µM] | ED90 (Vero [3]) [µM] | ED90 (Vero [4]) [µM] | TI [5] | TI [6] |
| --- | --- | --- | --- | --- | --- | --- |
| CCC(C)c1cn([C@@H]2O[C@H](CO)[C@@H](O)[C@@H]2F)c(=O)[nH]c1=O (some centres undefined) | 15.6 | > 400 | 305 | >400 |  |  |
| C=CCc1cn([C@@H]2O[C@H](CO)[C@@H](O)[C@@H]2F)c(=O)[nH]c1=O | 3.3 | 6 | 21.3 | 29.7 | 73 | 52 |
| CC(C)Cc1cn([C@@H]2O[C@H](CO)[C@@H](O)[C@@H]2F)c(=O)[nH]c1=O | 28.7 | 113 | 92.7 | 422 |  |  |
| CCCCc1cn([C@@H]2O[C@H](CO)[C@@H](O)[C@@H]2F)c(=O)[nH]c1=O | 11.1 | 15.9 | 76 | 40.3 | > 11 | > 20 |
| CCCc1cn([C@@H]2O[C@H](CO)[C@@H](O)[C@@H]2F)c(=O)[nH]c1=O | 0.48 | 0.9 | 4.27 | 7.58 | 551 | 310 |
| CC(C)c1cn([C@@H]2O[C@H](CO)[C@@H](O)[C@@H]2F)c(=O)[nH]c1=O | 1 | 13 | 8.7 | 72.3 | > 92 | > 11 |
| Cc1cn([C@@H]2O[C@H](CO)[C@@H](O)[C@@H]2F)c(=O)[nH]c1=O [5-METHYL-2'-FLUOROARAURACIL] | 0.018 | 0.023 | 0.047 | 0.09 | 59 | 31 |
| CCc1cn([C@@H]2O[C@H](CO)[C@@H](O)[C@@H]2F)c(=O)[nH]c1=O | 0.024 | 0.24 | 0.26 | 0.96 | 6540 | 1770 |
